The test system of series [1] is Paracoccus denitrificans. In words: Maximum velocity of accumulation of [55Fe]-labeled low-affinity component complexes by Paracoccus denitrificans. In kind it is functional, organism-based. The arrangement: unit not given here. The method, boiled down: (§1)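 Late log-phase P. denitrificans (ATCC 17741), grown in defined low-iron medium with 0.5 μM Fe(III), washed and resuspended in transport buffer to OD660 1.00. Suspensions were preincubated 15 min at 30 °C with shaking before [55Fe] ferric chelate was added at 0.1–5.0 μM. Samples were taken every 20 s for 2 min, stopped in chilled buffer, filtered, rinsed and scintillation counted. Initial rates were expressed per mg protein, and Km and Vmax were taken from Lineweaver–Burk fits.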

Series [2] concerns Paracoccus denitrificans. Kind of series: Michaelis-Menten constant for accumulation of [55Fe]-labeled high-affinity component complexes by Paracoccus denitrificans. In kind it is functional, organism-based. The method, boiled down:
as §1

Series [3] relates to Paracoccus denitrificans. In words: Maximum velocity of accumulation of [55Fe]-labeled high-affinity component complexes by Paracoccus denitrificans. In kind it is functional, organism-based. Set-up: unit not given here. The method, boiled down:
as §1

In series [4] the test system is Paracoccus denitrificans. Kind of series: Michaelis-Menten constant for accumulation of [55Fe]-labeled low-affinity component complexes by Paracoccus denitrificans. In kind it is functional, organism-based. Put shortly:
as §1

The nature of series [5]: Iron clearance was stimulated by the compound was expressed as % distribution of excreted Fe in bile by subcutaneous dose of 150 umol/kg. In kind it is ADME. The following applies: in vivo, sc. Put shortly: (§2)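 Non-iron-overloaded, bile duct-cannulated male Sprague–Dawley rats (about 400 g), housed in metabolic cages with free access to water. Single sc injection at 150 µmol/kg. Bile was collected at 3-h intervals for 48 h and urine every 24 h. Excreted iron was apportioned between bile and urine.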

The nature of series [6]: Iron clearance was stimulated by the compound was expressed as % distribution of excreted Fe in urine by subcutaneous dose of 150 umol/kg. In kind it is ADME. The following applies: in vivo, sc. Put shortly: as §2
The test system of series [7] is Rattus norvegicus. Kind of series: Iron clearance was stimulated by the compound was expressed as % efficiency by subcutaneous dose of 150 umol/kg. In kind it is functional. Put shortly:
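Bile duct-cannulated, non-iron-overloaded male Sprague–Dawley rats (about 400 g) were kept in metabolic cages and given one sc dose of 150 µmol/kg. Bile was collected every 3 h and urine every 24 h over 48 h. Efficiency is the excreted iron minus that of control animals, divided by the theoretical iron excretion from dose and coordination chemistry.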

The text below walks through data of ChEMBL document CHEMBL1134539, “Significance of asymmetric sites in choosing siderophores as deferration agents” (J Med Chem, 2001).

Values joined by “and” are separate entries in the source; they are usually repeats but may differ in a detail not shown here. Equal values may be shown once.

With `C[C@H]1OC(c2cccc(O)c2O)=N[C@@H]1C(=O)N(CCCCNC(=O)c1cccc(O)c1O)CCCCNC(=O)c1cccc(O)c1O`, the figures for the Vmax in series [1] and in series [3] were 229 and 138, respectively. In addition, the values for the Km in series [2] and in series [4] were 0.17 µM and 1 µM, respectively.
For `C[C@H]1OC(c2cccc(O)c2O)=N[C@@H]1C(=O)N(CCCCNC(=O)c1cccc(O)c1O)CCCNC(=O)c1cccc(O)c1O`, the Vmax is 245 and 247 in series [1]; 157 and 153 in series [3]. Besides, the Km is 0.11 µM in series [2]; 0.55 µM and 0.53 µM in series [4].
Take `C[C@@H]1OC(c2cccc(O)c2O)=N[C@H]1C(=O)N(CCCNC(=O)c1cccc(O)c1O)CCCNC(=O)c1cccc(O)c1O`: the results for the “Distribution of excreted Fe” value in series [5] and in series [6] were 90.8% and 9.2%, respectively. Also, the Vmax in series [1] stood at 96. Moreover, the Efficiency in series [7] was 16%. Also, the Km in series [4] was determined as 3.5 µM.
In the case of `C[C@H]1OC(c2cccc(O)c2O)=NC1C(=O)N(CCCNC(=O)c1cccc(O)c1O)CCCNC(=O)c1cccc(O)c1O` (stereo not given in full), the “Distribution of excreted Fe” value in series [5] came to 84.6%; in series [6], 15.4%. Moreover, the Vmax in series [1] is 413; in series [3], 129. Moreover, the Km in series [2] came out at 0.23 µM; in series [4], 2.2 µM. The compound also came in with an Efficiency in series [7] of 13.8%.
